Test results from ChEMBL document CHEMBL1153955, “Indolylarylsulfones bearing natural and unnatural amino acids. Discovery of potent inhibitors of HIV-1 non-nucleoside wild type and resistant mutant strains reverse transcriptase and coxsackie B4 virus” (J Med Chem, 2009).

Columns and labels:
[1] = test system: Respiratory syncytial virus; assay: Antiviral activity against RSV Long in human HeLa cells assessed as protection against virus-induced cytopathicity; assay type: functional, organism-based
Summary of the method: (§1)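 Confluent cell monolayers inoculated with 100 CCID₅₀ virus. After 1-2 h adsorption, residual virus removed and cultures incubated with varying compound concentrations. Cytopathicity scored once it reached completion in untreated infected controls. EC₅₀ = dose reducing virus-induced cytopathogenicity by 50%.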

[2] = test system: Vesicular stomatitis virus; assay: Antiviral activity against VSV in human HeLa cells assessed as protection against virus-induced cytopathicity; assay type: functional, organism-based
[3] = test system: Human immunodeficiency virus 1; assay: Antiviral activity against HIV1 3B in human CEM cells assessed as protection against virus-induced cytopathicity after 4 days; assay type: functional, organism-based; settings: Human immunodeficiency virus 1, 3B, CCRF-CEM, 96 h
Summary of the method: (§2)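 CEM cells (~3 × 10⁵ cells/mL) infected with ~100 CCID₅₀ per mL of HIV-1 (IIIB) or HIV-2 (ROD), then seeded into wells containing compound dilutions. After 4 days at 37 °C, syncytium (giant cell) formation was examined microscopically. EC₅₀ = concentration protecting CEM cells from HIV cytopathicity by 50%.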

[4] = test system: Human immunodeficiency virus 2; assay: Antiviral activity against HIV2 ROD in human CEM cells assessed as protection against virus-induced cytopathicity after 4 days; assay type: functional, organism-based; settings: Human immunodeficiency virus 2, ROD, CCRF-CEM, 96 h; summary of the method: as §2
[5] = test system: L1210; assay: Antiproliferative activity against mouse L1210 cells after 2 days; assay type: cell-based; settings: L1210, 48 h
Summary of the method: (§3)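 Cells seeded at 5 × 10⁴ to 7.5 × 10⁴ cells/200 µL with or without serial compound dilutions; incubated at 37 °C for 2 days (L1210) or 3 days (Molt4/C8, CEM). Cell numbers counted with a Coulter counter. CC₅₀ = concentration reducing proliferation by 50% versus untreated controls, read from plots of cell number (% of control) against concentration. Means of at least two independent experiments.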

[6] = Antiproliferative activity against human Molt4/C8 cells after 3 days; assay type: cell-based; settings: MOLT-4, 72 h; summary of the method: as §3
[7] = test system: CCRF-CEM; assay: Antiproliferative activity against human CEM cells after 3 days; assay type: cell-based; settings: 72 h; summary of the method: as §3
[8] = target: Human immunodeficiency virus type 1 reverse transcriptase (Human immunodeficiency virus 1, UniProt Q72547); assay: Inhibition of HIV1 reverse transcriptase p66/p51; settings: read-out: IC50
[9] = target: Human immunodeficiency virus type 1 reverse transcriptase (Human immunodeficiency virus 1, UniProt Q72547, L100I); assay: Inhibition of HIV1 reverse transcriptase p66/p51 L100I mutant; settings: read-out: IC50
Summary of the method: (§4)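 Substrate was 0.5 µg poly(rA)/oligo(dT) 10:1 (0.3 µM 3′-OH ends) with 10 µM [³H]dTTP, at 37 °C. Acid-precipitable radioactivity was counted on GF/C filters after TCA washes.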

[10] = target: Human immunodeficiency virus type 1 reverse transcriptase (Human immunodeficiency virus 1, UniProt Q72547, K103N); assay: Inhibition of HIV1 reverse transcriptase p66/p51 K103N mutant; settings: read-out: IC50; summary of the method: as §4
[11] = target: Human immunodeficiency virus type 1 reverse transcriptase (Human immunodeficiency virus 1, UniProt Q72547, Y181I); assay: Inhibition of HIV1 reverse transcriptase p66/p51 Y181I mutant; settings: read-out: IC50; summary of the method: as §4
[12] = Cytotoxicity against human HeLa cells assessed as drug level causing microscopically detectable alteration of normal cell morphology after 3 days; assay type: cell-based
Summary of the method: (§5)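 Serial compound dilutions added to confluent HeLa or Vero monolayers. MCC = minimum concentration causing microscopically detectable alteration of cell morphology after 3 days of incubation.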

[13] = Cytotoxicity against african green monkey Vero cells assessed as drug level causing microscopically detectable alteration of normal cell morphology after 3 days; assay type: cell-based; settings: chlorocebus sabaeus; summary of the method: as §5
[14] = test system: Coxsackievirus B4; assay: Antiviral activity against Coxsackievirus B4 in human HeLa cells assessed as protection against virus-induced cytopathicity; assay type: functional, organism-based; settings: Enterovirus B; summary of the method: as §1
[15] = test system: Coxsackievirus B4; assay: Antiviral activity against Coxsackievirus B4 in african green monkey Vero cells assessed as protection against virus-induced cytopathicity; assay type: functional, organism-based; settings: Enterovirus B; summary of the method: as §1
[16] = test system: Human respirovirus 3; assay: Antiviral activity against Parainfluenza virus type 3 in african green monkey Vero cells assessed as protection against virus-induced cytopathicity; assay type: functional, organism-based; settings: Human respirovirus 3, Vero; summary of the method: as §1
[17] = test system: Mammalian orthoreovirus 1; assay: Antiviral activity against Reovirus 1 in african green monkey Vero cells assessed as protection against virus-induced cytopathicity; assay type: functional, organism-based; settings: Mammalian orthoreovirus 1, Vero; summary of the method: as §1
[18] = test system: Sindbis virus; assay: Antiviral activity against Sindbis virus in african green monkey Vero cells assessed as protection against virus-induced cytopathicity; assay type: functional, organism-based; summary of the method: as §1
[19] = test system: Punta Toro virus; assay: Antiviral activity against Punta Toro virus in african green monkey Vero cells assessed as protection against virus-induced cytopathicity; assay type: functional, organism-based; summary of the method: as §1
[20] = Cytotoxicity against human HEL cells assessed as drug level causing microscopically detectable alteration of normal cell morphology after 3 days; assay type: cell-based
[21] = test system: Human alphaherpesvirus 1; assay: Antiviral activity against HSV1 KOS in human HEL cells assessed as protection against virus-induced cytopathicity; assay type: functional, organism-based; settings: Human alphaherpesvirus 1, KOS
[22] = test system: Human alphaherpesvirus 2; assay: Antiviral activity against HSV2 G in human HEL cells assessed as protection against virus-induced cytopathicity; assay type: functional, organism-based; settings: Human alphaherpesvirus 2, strain G; summary of the method: as §1
[23] = test system: Vaccinia virus; assay: Antiviral activity against Vaccinia virus Lederle in human HEL cells assessed as protection against virus-induced cytopathicity; assay type: functional, organism-based; settings: Orthopoxvirus vaccinia
[24] = test system: Vesicular stomatitis virus; assay: Antiviral activity against VSV in human HEL cells assessed as protection against virus-induced cytopathicity; assay type: functional, organism-based
[25] = test system: Human alphaherpesvirus 1; assay: Antiviral activity against thymidine kinase deficient and acyclovir resistant HSV1 KOS in human HEL cells assessed as protection against virus-induced cytopathicity; assay type: functional, organism-based; settings: Human alphaherpesvirus 1, KOS
[26] = Cytotoxicity against MDCK cells assessed as drug level causing microscopically detectable alteration of normal cell morphology; assay type: cell-based, Canis lupus familiaris; settings: dog
[27] = Cytotoxicity against MDCK cells by MTS assay; assay type: cell-based, Canis lupus familiaris; settings: dog
[28] = test system: Influenza A virus; assay: Antiviral activity against influenza H1N1 virus in MDCK cells assessed as reduction of virus-induced cytopathicity by visual cytopathic effect scoring method; assay type: functional, organism-based
[29] = test system: Influenza A virus; assay: Antiviral activity against influenza H1N1 virus in MDCK cells assessed as reduction of virus-induced cytopathicity by MTS method; assay type: functional, organism-based; settings: Influenza A virus, H1N1, MDCK
[30] = test system: Influenza A virus H3N2; assay: Antiviral activity against influenza H3N2 virus in MDCK cells assessed as reduction of virus-induced cytopathicity by visual cytopathic effect scoring method; assay type: functional, organism-based
[31] = test system: Influenza A virus H3N2; assay: Antiviral activity against influenza H3N2 virus in MDCK cells assessed as reduction of virus-induced cytopathicity by MTS method; assay type: functional, organism-based
[32] = test system: Influenza B virus; assay: Antiviral activity against influenza B virus in MDCK cells assessed as reduction of virus-induced cytopathicity by visual cytopathic effect scoring method; assay type: functional, organism-based
[33] = test system: Influenza B virus; assay: Antiviral activity against influenza B virus in MDCK cells assessed as reduction of virus-induced cytopathicity by MTS method; assay type: functional, organism-based
[34] = Cytotoxicity against feline CRFK cells by MTS assay; assay type: cell-based, Felis catus; settings: cat
[35] = test system: Feline coronavirus; assay: Antiviral activity against Feline coronavirus in feline […] cells assessed as inhibition of virus-induced cytopathicity; assay type: functional, organism-based; settings: Alphacoronavirus 1
[36] = test system: Felid alphaherpesvirus 1; assay: Antiviral activity against Feline herpesvirus in feline […] cells assessed as inhibition of virus-induced cytopathicity; assay type: functional, organism-based

SMILES	EC50 [1]	EC50 [2]	EC50 [3]	EC50 [4]	IC50 [5]	IC50 [6]	IC50 [7]	IC50 [8]	IC50 [10]	MCC at 72 h [12]	MCC at 72 h [13]	EC50 [14]	EC50 [15]	EC50 [16]	MCC at 72 h [20]	EC50 [21]	EC50 [22]	EC50 [23]	EC50 [24]	EC50 [25]	also measured
Cc1cc(C)cc(S(=O)(=O)c2c(C(=O)NC(C)CC(N)=O)[nH]c3ccc(Cl)cc23)c1 (configuration not stated)	> 20 µM	> 20 µM	0.026 µM	30 µM	48 µM	36 µM	32 µM	0.12 µM	0.288 µM	≥ 20 µM	100 µM	4.5 µM	16 µM	> 20 µM	100 µM	> 20 µM	> 20 µM	> 20 µM	> 20 µM	> 20 µM	IC50 [9]: 0.252 µM; IC50 [11]: 4.14 µM; EC50 [17]: > 20 µM; EC50 [18]: > 20 µM; EC50 [19]: > 20 µM; MCC [26]: 20 µM; CC50 [27]: 13.5 µM; EC50 [28]: > 4 µM; EC50 [29]: > 4 µM; EC50 [30]: > 4 µM; EC50 [31]: > 4 µM; EC50 [32]: > 4 µM; EC50 [33]: > 4 µM; CC50 [34]: 18.9 µM; EC50 [35]: > 4 µM; EC50 [36]: > 4 µM
Cc1cc(C)cc(S(=O)(=O)c2c(C(N)=O)[nH]c3ccc(Cl)cc23)c1	> 100 µM	> 100 µM	0.0011 µM	> 2 µM	≥ 500 µM	20 µM	301 µM	0.0003 µM	0.003 µM	> 100 µM	> 100 µM	> 100 µM	> 100 µM	> 100 µM	> 100 µM	> 100 µM	> 100 µM	> 100 µM	> 100 µM	> 100 µM	IC50 [9]: 0.06 µM; IC50 [11]: 0.14 µM; EC50 [17]: > 100 µM; EC50 [18]: > 100 µM; EC50 [19]: > 100 µM; MCC [26]: > 100 µM; CC50 [27]: > 100 µM; EC50 [28]: > 100 µM; EC50 [29]: > 100 µM; EC50 [30]: > 100 µM; EC50 [31]: > 100 µM; EC50 [32]: > 100 µM; EC50 [33]: > 100 µM; CC50 [34]: > 100 µM; EC50 [35]: > 100 µM; EC50 [36]: > 100 µM
Nc1ccn(C[C@@H](CO)OCP(=O)(O)O)c(=O)n1 [CIDOFOVIR]	–	–	–	–	–	–	–	–	–	–	–	–	–	–	> 250 µM	2 µM	1 µM	20 µM	> 250 µM	1 µM	–
Cc1cc(C)cc(S(=O)(=O)c2c(C(=O)NNC(C)C)[nH]c3ccc(Cl)cc23)c1	> 100 µM	> 100 µM	0.0064 µM	> 50 µM	> 500 µM	432 µM	≥ 500 µM	0.01 µM	0.8 µM	> 100 µM	> 100 µM	> 100 µM	> 100 µM	> 100 µM	> 100 µM	> 100 µM	> 100 µM	> 100 µM	> 100 µM	> 100 µM	EC50 [17]: > 100 µM; EC50 [18]: > 100 µM; EC50 [19]: > 100 µM; MCC [26]: 100 µM; CC50 [27]: > 100 µM; EC50 [28]: > 20 µM; EC50 [29]: > 20 µM; EC50 [30]: > 20 µM; EC50 [31]: > 20 µM; EC50 [32]: > 20 µM; EC50 [33]: > 20 µM; CC50 [34]: > 100 µM; EC50 [35]: > 100 µM; EC50 [36]: > 100 µM
